Results as given in ChEMBL document CHEMBL1806494, “Synthesis and biological evaluation of potential 5-HT(7) receptor PET radiotracers” (Eur J Med Chem, 2011).
Active and inactive are the calls of the source. No cut-off for these calls is given here.

Assays:
[1] = biological target: 5-hydroxytryptamine receptor 6 (Homo sapiens) (UniProt P50406); experiment: Binding affinity to recombinant human 5HT6 receptor expressed in CHO cells by competitive binding assay; type: cell-based
In short: (§1)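 Cell-based functional assay on human recombinant receptors expressed in CHO cells. Test compound inhibition of the control specific agonist response was measured over a concentration range. Concentration-response curves were built from mean replicate values and fitted with the Hill equation by non-linear regression to give IC50, reported as KB.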

[2] = biological target: T1, 5-hydroxytryptamine receptor 7 (Homo sapiens, UniProt P34969); experiment: Binding affinity to recombinant human 5HT7 receptor expressed in CHO cells by competitive binding assay; type: cell-based; in short: as §1
[3] = biological target: T2, 5-hydroxytryptamine receptor 1A (Homo sapiens) (UniProt P08908); experiment: Binding affinity to recombinant human 5HT1A receptor expressed in CHO cells by competitive binding assay; type: cell-based; in short: as §1
T2 sequence (whole entry): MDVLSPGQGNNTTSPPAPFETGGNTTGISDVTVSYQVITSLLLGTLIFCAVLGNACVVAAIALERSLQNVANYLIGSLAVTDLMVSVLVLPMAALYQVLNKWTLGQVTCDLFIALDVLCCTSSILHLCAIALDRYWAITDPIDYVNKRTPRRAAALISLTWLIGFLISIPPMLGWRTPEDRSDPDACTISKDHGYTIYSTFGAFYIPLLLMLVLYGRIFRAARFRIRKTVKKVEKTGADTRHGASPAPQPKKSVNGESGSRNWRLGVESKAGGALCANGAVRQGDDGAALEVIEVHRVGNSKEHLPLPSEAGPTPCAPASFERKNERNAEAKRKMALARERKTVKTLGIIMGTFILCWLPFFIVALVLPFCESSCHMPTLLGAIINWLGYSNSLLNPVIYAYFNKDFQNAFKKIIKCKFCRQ

[4] = biological target: 5-hydroxytryptamine receptor 7 (Rattus norvegicus) (UniProt P32305); experiment: Binding affinity to 5HT7 receptor in Sprague-Dawley rat hippocampus at 1 uCi/ml after 20 mins by semi-quantitative autoradiography in presence of 10 to 100 nM of 5HT7 receptor antagonist SB269970; type: tissue-based; conditions: tested as the 18F-labelled form
In short: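 Coronal rat brain sections (30 µm, cut through hippocampus and cerebellum, stored at -80 °C) brought to ambient temperature, incubated 20 min in Tris phosphate-buffered saline (138 mM NaCl, 2.7 mM KCl, pH 7.6) with 37 kBq/ml [18F]radiotracer, alone or with SB269970 (10 nM, 100 nM or 1 µM). Rinsed 90 s in cold buffer (4 °C), then 90 s in cold water, dried, and exposed to a phosphor imaging plate for 60 min. Hippocampal binding read semi-quantitatively, in triplicate.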

[5] = biological target: T1, 5-hydroxytryptamine receptor 7; experiment: Binding affinity to 5HT7 receptor

Chain of 5-hydroxytryptamine receptor 6 (Homo sapiens) (P50406 whole entry): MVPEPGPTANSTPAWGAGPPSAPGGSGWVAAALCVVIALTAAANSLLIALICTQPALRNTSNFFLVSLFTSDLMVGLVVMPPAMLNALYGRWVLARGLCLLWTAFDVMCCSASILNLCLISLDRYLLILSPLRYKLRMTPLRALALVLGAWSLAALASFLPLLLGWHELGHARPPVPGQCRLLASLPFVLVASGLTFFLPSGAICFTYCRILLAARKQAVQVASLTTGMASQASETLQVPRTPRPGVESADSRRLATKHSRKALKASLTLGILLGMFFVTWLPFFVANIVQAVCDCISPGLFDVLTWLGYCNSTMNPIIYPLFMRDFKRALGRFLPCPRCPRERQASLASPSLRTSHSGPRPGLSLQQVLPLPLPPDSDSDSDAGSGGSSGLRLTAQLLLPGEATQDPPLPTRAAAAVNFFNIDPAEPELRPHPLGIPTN
Chain of 5-hydroxytryptamine receptor 7 (Rattus norvegicus) (P32305 whole entry): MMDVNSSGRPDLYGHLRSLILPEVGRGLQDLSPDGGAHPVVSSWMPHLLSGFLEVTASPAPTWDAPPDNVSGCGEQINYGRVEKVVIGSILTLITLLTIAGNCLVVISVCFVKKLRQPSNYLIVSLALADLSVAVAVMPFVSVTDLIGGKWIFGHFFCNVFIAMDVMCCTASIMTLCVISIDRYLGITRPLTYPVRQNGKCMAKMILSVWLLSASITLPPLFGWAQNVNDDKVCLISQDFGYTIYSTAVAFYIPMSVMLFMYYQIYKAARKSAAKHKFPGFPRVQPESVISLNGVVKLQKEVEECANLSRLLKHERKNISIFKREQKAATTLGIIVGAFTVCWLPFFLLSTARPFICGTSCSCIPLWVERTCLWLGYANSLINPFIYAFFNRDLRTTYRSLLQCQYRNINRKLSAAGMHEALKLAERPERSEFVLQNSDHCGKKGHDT
T1 sequence (P34969 whole entry): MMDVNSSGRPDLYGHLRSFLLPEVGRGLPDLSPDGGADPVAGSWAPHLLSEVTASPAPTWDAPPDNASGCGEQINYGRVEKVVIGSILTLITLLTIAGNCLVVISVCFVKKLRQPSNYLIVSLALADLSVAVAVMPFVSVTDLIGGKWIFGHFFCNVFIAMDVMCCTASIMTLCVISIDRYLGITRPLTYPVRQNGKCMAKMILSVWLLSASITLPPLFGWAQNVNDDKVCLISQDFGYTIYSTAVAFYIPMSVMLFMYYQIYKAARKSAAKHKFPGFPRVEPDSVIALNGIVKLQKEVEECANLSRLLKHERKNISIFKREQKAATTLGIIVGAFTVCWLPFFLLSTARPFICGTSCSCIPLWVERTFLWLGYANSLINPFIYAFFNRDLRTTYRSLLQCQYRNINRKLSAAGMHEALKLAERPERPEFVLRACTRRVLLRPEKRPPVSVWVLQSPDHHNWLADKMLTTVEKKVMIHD

| Kb [1] | Kb [2] | Kb [3] | Activity [4] | Ki [5] | Structure (SMILES) |
| --- | --- | --- | --- | --- | --- |
| > 10000 nM | 4.8 nM | > 10000 nM | Active |  | COc1ccccc1N1CCN(CC[C@H]2CCCN2S(=O)(=O)c2ccc(F)cc2)CC1 |
| > 10000 nM | 1.6 nM | > 10000 nM | Active |  | COc1ccccc1N1CCN(CC[C@H]2CCCN2S(=O)(=O)c2ccccc2F)CC1 |
| > 10000 nM | 8.4 nM | > 10000 nM | inactive |  | CC1CCN(CC[C@H]2CCCN2S(=O)(=O)c2ccccc2F)CC1 |

Second part, the molecule before the results:

| Structure (SMILES) | Kb [1] | Kb [2] | Kb [3] | Activity [4] | Ki [5] |
| --- | --- | --- | --- | --- | --- |
| CC1CCN(CC[C@H]2CCCN2S(=O)(=O)c2ccc(F)cc2)CC1 | > 10000 nM | 14 nM | > 10000 nM | inactive |  |
| [11CH3]N1C(=O)C2(CCCCN3CCc4sccc4C3)CCCc3cccc1c32 (configuration not stated) |  |  |  |  | 9.7 nM |
